# Source: ChEMBL document CHEMBL4270599, “Synthesis of a 3'-C-ethynyl-β-d-ribofuranose purine nucleoside library: Discovery of C7-deazapurine analogs as potent antiproliferative nucleosides” (Eur J Med Chem, 2018)
# Assays:
# HeLa = test: Antiproliferative activity against human HeLa cells after 72 hrs by Coulter counter method; type: functional, cell-based
# How it was run: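 Cell count assay in 96-well microtiter plates; (5–7.5) × 10⁴ tumor cells per well plus test compound. Cells proliferated at 37 °C in humidified CO₂-controlled atmosphere, 48 h for murine leukemia L1210, 72 h for human lymphocytic CEM and cervix carcinoma HeLa. Counted by Coulter counter; IC₅₀ is the concentration that inhibits proliferation by 50%.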
# EKVX = test: Cytotoxicity against human EKVX cells after 48 hrs by SRB assay; type: functional; settings: for TGI: read-out: TGI
# HOP-92 [1] = test: Cytotoxicity against human HOP92 cells after 48 hrs by SRB assay; type: functional; settings: HOP-92, 48 h; for GI50: read-out: GI50; for CC50: read-out: LC50 (the source's name); for TGI: read-out: TGI
# SW-620 [2] = test: Cytotoxicity against human SW620 cells after 48 hrs by SRB assay; type: functional; settings: SW-620, 48 h; for GI50: read-out: GI50
# SF-539 = test: Cytotoxicity against human SF539 cells after 48 hrs by SRB assay; type: functional; settings: SF-539, 48 h; for GI50: read-out: GI50; for CC50: read-out: LC50 (the source's name); for TGI: read-out: TGI
# UACC-62 [3] = test: Cytotoxicity against human UACC62 cells after 48 hrs by SRB assay; type: functional; settings: UACC-62, 48 h; for CC50: read-out: LC50 (the source's name)
# UO-31 = test: Cytotoxicity against human UO31 cells after 48 hrs by SRB assay; type: functional; settings: UO-31, 48 h; for GI50: read-out: GI50; for TGI: read-out: TGI; for CC50: read-out: pLC50 (the source's name) (converted)
# CCRF-CEM = test: Growth inhibition of human CCRF-CEM cells assessed as cell growth at 10^-8 M incubated for 48 hrs by sulforhodamine B assay relative to control; type: functional; settings: read-out: Activity
# LOX IMVI = test: Growth inhibition of human LOXIMVI cells assessed as cell growth at 10^-8 M incubated for 48 hrs by sulforhodamine B assay relative to control; type: functional; settings: read-out: Activity
# ACHN [4] = test: Growth inhibition of human ACHN cells assessed as cell growth at 10^-8 M incubated for 48 hrs by sulforhodamine B assay relative to control; type: functional; settings: read-out: Activity
# RXF 393 = test: Growth inhibition of human RXF393 cells assessed as cell growth at 10^-8 M incubated for 48 hrs by sulforhodamine B assay relative to control; type: functional; settings: RXF 393, 48 h, read-out: Activity
# BT-549 = test: Growth inhibition of human BT549 cells assessed as cell growth at 10^-8 M incubated for 48 hrs by sulforhodamine B assay relative to control; type: functional; settings: BT-549, 48 h, read-out: Activity
# SF-295 = test: Growth inhibition of human SF295 cells assessed as cell growth at 10^-7 M incubated for 48 hrs by sulforhodamine B assay relative to control; type: functional; settings: SF-295, 48 h, read-out: Activity
# 786-0 [5] = test: Growth inhibition of human 786-0 cells assessed as cell growth at 10^-7 M incubated for 48 hrs by sulforhodamine B assay relative to control; type: functional; settings: 786-0, 48 h, read-out: Activity
# MCF7 = test: Growth inhibition of human MCF7 cells assessed as cell growth at 10^-7 M incubated for 48 hrs by sulforhodamine B assay relative to control; type: functional; settings: MCF7, 48 h, read-out: Activity
# HT-29 = test: Growth inhibition of human HT-29 cells assessed as cell growth at 10^-6 M incubated for 48 hrs by sulforhodamine B assay relative to control; type: functional; settings: HT-29, 48 h, read-out: Activity
# OVCAR-3 = test: Growth inhibition of human OVCAR3 cells assessed as cell growth at 10^-6 M incubated for 48 hrs by sulforhodamine B assay relative to control; type: functional; settings: OVCAR-3, 48 h, read-out: Activity
# DU-145 = test: Growth inhibition of human DU145 cells assessed as cell growth at 10^-6 M incubated for 48 hrs by sulforhodamine B assay relative to control; type: functional; settings: DU-145, 48 h, read-out: Activity
# SR [6] = test: Growth inhibition of human SR cells assessed as cell growth at 10^-5 M incubated for 48 hrs by sulforhodamine B assay relative to control; type: functional; settings: read-out: Activity
# SK-MEL-28 = test: Growth inhibition of human SK-MEL-28 cells assessed as cell growth at 10^-5 M incubated for 48 hrs by sulforhodamine B assay relative to control; type: functional; settings: SK-MEL-28, 48 h, read-out: Activity
# ACHN [7] = test: Growth inhibition of human ACHN cells assessed as cell growth at 10^-5 M incubated for 48 hrs by sulforhodamine B assay relative to control; type: functional; settings: read-out: Activity
# SR [8] = test: Growth inhibition of human SR cells assessed as cell growth at 10^-4 M incubated for 48 hrs by sulforhodamine B assay relative to control; type: functional; settings: read-out: Activity
# SW-620 [9] = test: Growth inhibition of human SW620 cells assessed as cell growth at 10^-4 M incubated for 48 hrs by sulforhodamine B assay relative to control; type: functional; settings: SW-620, 48 h, read-out: Activity
# ACHN [10] = test: Growth inhibition of human ACHN cells assessed as cell growth at 10^-4 M incubated for 48 hrs by sulforhodamine B assay relative to control; type: functional; settings: read-out: Activity
# UACC-62 [11] = test: Growth inhibition of human UACC62 cells assessed as cell growth at 10^-6 M incubated for 48 hrs by sulforhodamine B assay relative to control; type: functional; settings: UACC-62, 48 h, read-out: Activity
# HOP-92 [12] = test: Growth inhibition of human HOP92 cells assessed as cell growth at 10^-6 M incubated for 48 hrs by sulforhodamine B assay relative to control; type: functional; settings: HOP-92, 48 h, read-out: Activity
# 786-0 [13] = test: Growth inhibition of human 786-0 cells assessed as cell growth at 10^-6 M incubated for 48 hrs by sulforhodamine B assay relative to control; type: functional; settings: 786-0, 48 h, read-out: Activity
# [14] = read-out: pLC50 (the source's name) (converted)
# [15] = read-out: LC50 (the source's name)
Compound,IC50 (HeLa) [µM],GI50 (EKVX; read-out: GI50) [µM],TGI (EKVX) [µM],GI50 (HOP-92 [1]) [µM],CC50 (HOP-92 [1]) [µM],TGI (HOP-92 [1]) [µM],GI50 (SW-620 [2]) [µM],TGI (SW-620 [2]; read-out: TGI) [µM],GI50 (SF-539) [µM],CC50 (SF-539) [µM],TGI (SF-539) [µM],CC50 (UACC-62 [3]) [µM],TGI (UACC-62 [3]; read-out: TGI) [µM],GI50 (UO-31) [µM],TGI (UO-31) [µM],CC50 (UO-31) [µM],growth at 0.01 µM (CCRF-CEM) [%],growth at 0.01 µM (LOX IMVI) [%],growth at 0.01 µM (ACHN [4]) [%],growth at 0.01 µM (RXF 393) [%],also measured
C#C[C@@]1(O)[C@@H](CO)O[C@@H](n2cc(Br)c3c(N)ncnc32)[C@@H]1O,0.093,0.15 to 0.261,1.25 to 5.75,0.149 to 0.318,> 100,0.686 to 3.13,0.0312 to 0.076,> 100,0.238 to 0.372,22 to 30.9,1.14 to 2.04,60 to 74.9,11.8 to 12.9,0.115 to 0.13,0.315 to 1.5,> 100,96 to 100,76 to 94,97,99,CC50 (EKVX; [14]): > 100 µM; CC50 (SW-620 [2]; [15]): > 100 µM; TGI (SW-620 [2]; read-out: pTGI (converted)): > 100 µM; GI50 (UACC-62 [3]; read-out: GI50): 0.151 to 0.349 µM; growth at 0.01 µM (BT-549): 89 to 103%; growth at 0.1 µM (SF-295): 60 to 78%; growth at 0.1 µM (786-0 [5]): 69 to 88%; growth at 0.1 µM (MCF7): 12 to 25%; growth at 1 µM (HT-29): 5 to 8%; growth at 1 µM (OVCAR-3): 15 to 17%; growth at 1 µM (DU-145): 15 to 16%; growth at 10 µM (SR [6]): 1 to 5%; growth at 10 µM (SK-MEL-28): 38 to 40%; growth at 10 µM (ACHN [7]): -7%; growth at 100 µM (SR [8]): 2 to 6%; growth at 100 µM (SW-620 [9]): 4 to 6%; growth at 100 µM (ACHN [10]): 7%; growth at 1 µM (UACC-62 [11]): 21 to 23%
C#C[C@@]1(O)[C@@H](CO)O[C@@H](n2cc(Cl)c3c(N)ncnc32)[C@@H]1O,0.051,0.26 to 0.262,2.41 to 2.46,0.433 to 0.476,> 100,3.33 to 3.74,0.0513 to 0.098,> 100,0.299 to 0.351,21.9 to 33.9,1.3 to 1.61,> 100,0.383,0.153 to 0.173,0.472 to 1.78,> 100,96 to 97,70 to 84,95,101 to 108,CC50 (EKVX; [15]): > 100 µM; GI50 (EKVX; read-out: pGI50 (converted)): 0.263 µM; CC50 (SW-620 [2]; [14]): > 100 µM; GI50 (UACC-62 [3]; read-out: pGI50 (converted)): 0.17 µM; TGI (UACC-62 [3]; read-out: pTGI (converted)): 0.38 µM; growth at 0.01 µM (BT-549): 88 to 95%; growth at 0.1 µM (SF-295): 66 to 77%; growth at 0.1 µM (786-0 [5]): 89 to 94%; growth at 0.1 µM (MCF7): 17 to 25%; growth at 1 µM (HOP-92 [12]): 27 to 31%; growth at 1 µM (OVCAR-3): 5 to 7%; growth at 1 µM (786-0 [13]): 9 to 11%; growth at 1 µM (DU-145): 7 to 12%; growth at 10 µM (SR [6]): 1 to 5%; growth at 10 µM (SK-MEL-28): 44 to 45%; growth at 10 µM (ACHN [7]): -30%; growth at 100 µM (SR [8]): 2 to 5%; growth at 100 µM (ACHN [10]): 7%
